Inhibition of growth and IC50 data for 11 compounds are collected here from ChEMBL document CHEMBL3045292, “Synthesis and herbicidal activity of 2-(7-fluoro-3-oxo- 3,4-dihydro-2H-benzo[b][1,4]oxazin-6-yl)isoindoline-1,3-diones” (J Agric Food Chem, 2005).

Molecules are shown by their SMILES.

The test system of test [1] is Echinochloa crus-galli. The test can be described thus: Herbicidal activity against Echinochloa crus-galli (barnyard grass) (barnyard grass) assessed as weed growth inhibition at 75 g/ha post-emergence treatment […]. The class given is functional. To be noted: read-out: GI. In short, it runs like this: (§1)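 Pot-grown plants in the greenhouse, in clay soil (pH 6.5, 1.6% organic matter, 37.3% clay, CEC 12.1 cmol/kg). Compound was made up as a 100 g/L emulsified concentrate (DMF, Tween-80), diluted in water and sprayed at 75 g ai/ha. Pre-emergence spraying was 24 h after sowing; post-emergence at two-leaf (dicots) or one-leaf (monocots) stage. Untreated and DMF controls. Percent growth inhibition scored visually 15 days post-treatment.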

Test [2] has as its system Digitaria sanguinalis. The test can be described thus: Herbicidal activity against crabgrass Digitaria sanguinalis(hairy crabgrass) assessed as weed growth inhibition at post-emergence treatment […]. The class given is functional, organism-based. In short, it runs like this: as §1
Test [3] concerns Chenopodium album. The test can be described thus: Herbicidal activity against fat hen Chenopodium album assessed as weed growth inhibition at 75 g/ha pre-emergence treatment […]. The class given is functional. Particulars: read-out: GI. In short, it runs like this: as §1
The test system of test [4] is Echinochloa crus-galli. The test can be described thus: Herbicidal activity against Echinochloa crus-galli (barnyard grass) (barnyard grass) assessed as weed growth inhibition at 75 g/ha pre-emergence treatment […]. The class given is functional. To be noted: read-out: GI. In short, it runs like this: as §1
Test [5] deals with Abutilon theophrasti. The test can be described thus: Herbicidal activity against Abutilon theophrasti (velvetleaf) assessed as weed growth inhibition at 75 g/ha post-emergence treatment […]. To be noted: read-out: GI. The class given is functional. In short, it runs like this: as §1
The test system of test [6] is Chenopodium album. The test can be described thus: Herbicidal activity against fat hen Chenopodium album assessed as weed growth inhibition at 75 g/ha post-emergence treatment […]. Particulars: read-out: GI. The class given is functional. In short, it runs like this: as §1
The test system of test [7] is Digitaria sanguinalis. The test can be described thus: Herbicidal activity against crabgrass Digitaria sanguinalis(hairy crabgrass) assessed as weed growth inhibition at 75 g/ha pre-emergence treatment […]. Particulars: read-out: GI. The class given is functional. In short, it runs like this: as §1
For test [8], the system named is Abutilon theophrasti. The test can be described thus: Herbicidal activity against Abutilon theophrasti (velvetleaf) assessed as weed growth inhibition at 75 g/ha pre-emergence treatment […]. Particulars: read-out: GI. The class given is functional. In short, it runs like this:
as §1

The subject of test [9] is Digitaria sanguinalis. The test can be described thus: Herbicidal activity against crabgrass Digitaria sanguinalis(hairy crabgrass) assessed as weed growth inhibition at 75 g/ha post-emergence treatment […]. The class given is functional. To be noted: read-out: GI. In short, it runs like this: as §1
Test [10] has as its system Amaranthus blitum. The test can be described thus: Herbicidal activity against Amaranthus blitum assessed as weed growth inhibition at 75 g/ha post-emergence treatment […]. To be noted: read-out: GI. The class given is functional. In short, it runs like this: as §1
Test [11] deals with Abutilon theophrasti. The test can be described thus: Herbicidal activity against Abutilon theophrasti (velvetleaf) assessed as weed growth inhibition at post-emergence treatment […]. The class given is functional, organism-based. In short, it runs like this: as §1
For test [12], the system named is Setaria viridis. The test can be described thus: Herbicidal activity against Setaria viridis (green foxtail) assessed as weed growth inhibition at 75 g/ha pre-emergence treatment […]. The class given is functional. Particulars: read-out: GI. In short, it runs like this:
as §1

In test [13] the test system is Amaranthus blitum. The test can be described thus: Herbicidal activity against Amaranthus blitum assessed as weed growth inhibition at 75 g/ha pre-emergence treatment […]. The class given is functional. To be noted: read-out: GI. In short, it runs like this:
as §1

The subject of test [14] is Setaria viridis. The test can be described thus: Herbicidal activity against Setaria viridis (green foxtail) assessed as weed growth inhibition at 75 g/ha post-emergence treatment […]. To be noted: read-out: GI. The class given is functional. In short, it runs like this:
as §1

On to `O=C1COc2cc(F)c(N3C(=O)c4cccc(F)c4C3=O)cc2N1CC#CI`, for which the inhibition of growth at 75 g/ha in test [1] was above 80%; in test [3], above 80%; in [4], below 50%; in test [5], above 80%; in [6], above 80%; in test [7], below 50%. The inhibition of growth at 75 g/ha is above 80% in [8]; above 80% in test [9]; above 80% in [10]; below 50% in [12]; above 80% in test [13]; above 80% in [14]. Moreover, the IC50 in [2] came out at 40 g/ha; in test [11] it was 7.2 g/ha.

Take `C#CCN1C(=O)C(C)Oc2cc(F)c(N3C(=O)c4ccccc4C3=O)cc21` (centres undefined): the inhibition of growth at 75 g/ha was below 50% in [1]; above 80% in test [3]; below 50% in test [4]; above 80% in test [5]; above 80% in [6]; below 50% in test [7]. Also, the inhibition of growth at 75 g/ha was above 80% in test [8]; below 50% in test [9]; above 80% in test [10]; below 50% in test [12]; above 80% in test [13]; below 50% in test [14]. The IC50 in [2] was determined as 161 g/ha; in test [11], 7.5 g/ha.

As for `CC1Oc2cc(F)c(N3C(=O)c4ccccc4C3=O)cc2N(CC#CI)C1=O` (centres undefined), the inhibition of growth at 75 g/ha in [1] was below 50%; in test [3], above 80%; in test [4], above 80%; in [5], above 80%; in test [6] it was above 80%; in test [7] it was above 80%. Moreover, the inhibition of growth at 75 g/ha in test [8] was above 80%; in test [9], 50%; in [10], above 80%; in test [12], above 80%; in [13], above 80%; in [14], below 50%. Besides, the figures for the IC50 in test [2] and in test [11] were 60 g/ha and 7.4 g/ha, respectively.

`CC1Oc2cc(F)c(N3C(=O)c4cccc(F)c4C3=O)cc2N(CC#CI)C1=O` (centres undefined): the inhibition of growth at 75 g/ha in test [1] was below 50%; in test [3], above 80%; in [4] it was below 50%; in test [5] it was above 80%; in test [6] it was above 80%; in [7], below 50%. Moreover, the inhibition of growth at 75 g/ha in test [8] was above 80%; in [9], below 50%; in test [10], above 80%; in test [12], below 50%; in test [13], above 80%; in [14], below 50%. Besides, the IC50 in test [2] came to 238 g/ha; in test [11] it was 7.5 g/ha.

`Cc1ccc2c(c1)C(=O)N(c1cc3c(cc1F)OC(C)C(=O)N3CC#CI)C2=O` (centres undefined): the inhibition of growth at 75 g/ha is below 50% in test [1]; above 80% in test [3]; below 50% in test [4]; above 80% in test [5]; above 80% in test [6]; below 50% in [7]. Also, the inhibition of growth at 75 g/ha was above 80% in [8]; below 50% in test [9]; above 80% in test [10]; below 50% in test [12]; above 80% in [13]; below 50% in test [14]. The IC50 in [2] is recorded as above 1800 g/ha; in test [11], 30 g/ha.

Turning to `O=C1COc2cc(F)c(N3C(=O)C4=C(CCCC4)C3=O)cc2N1CC#CI`, the inhibition of growth at 75 g/ha in test [1], in [3], in test [4], in test [5], in test [6] and in [7] was above 80% each time. Further, the inhibition of growth at 75 g/ha in test [8], in test [9], in test [10], in [12], in test [13] and in test [14] was above 80% throughout. Moreover, the values for the IC50 in test [2] and in test [11] were 3.8 g/ha and 2.3 g/ha, respectively.

Consider `C#CCN1C(=O)COc2cc(F)c(N3C(=O)c4cccc([N+](=O)[O-])c4C3=O)cc21`, for which the inhibition of growth at 75 g/ha in test [1], in test [3], in [4], in test [5], in test [6] and in test [7] was below 50% throughout. Further, the inhibition of growth at 75 g/ha in [8], in [9], in test [10], in [12], in test [13] and in test [14] was below 50% in each case. The results for the IC50 in test [2] and in test [11] were 210 g/ha and 300 g/ha, respectively.

On to `CN1C(=O)COc2cc(F)c(N3C(=O)c4ccc(F)cc4C3=O)cc21`, for which the inhibition of growth at 75 g/ha in [1], in test [3], in test [4], in [5], in [6] and in test [7] was below 50% throughout. In addition, the inhibition of growth at 75 g/ha in [8], in test [9], in [10], in test [12], in [13] and in test [14] was below 50% throughout. Moreover, the IC50 in test [2] came to 172 g/ha; in test [11], 161 g/ha.

As to `CN1C(=O)COc2cc(F)c(N3C(=O)c4cccc(F)c4C3=O)cc21`, the inhibition of growth at 75 g/ha in [1] was below 50%; in test [3], 50%; in test [4], below 50%; in test [5] it was above 80%; in [6], above 80%; in test [7], below 50%. The inhibition of growth at 75 g/ha is 50% in test [8]; below 50% in test [9]; above 80% in [10]; below 50% in test [12]; 50% in [13]; below 50% in test [14]. The figures for the IC50 in test [2] and in test [11] were above 1800 g/ha and 45 g/ha, respectively.

Regarding `C#CCN1C(=O)C(C)Oc2cc(F)c(N3C(=O)c4ccc(C)cc4C3=O)cc21` (centres undefined), the inhibition of growth at 75 g/ha is below 50% in test [1]; above 80% in [3]; below 50% in test [4]; above 80% in test [5]; above 80% in test [6]; below 50% in [7]. The inhibition of growth at 75 g/ha in test [8] is above 80%; in [9] it was below 50%; in test [10], above 80%; in test [12], below 50%; in test [13] it was above 80%; in [14] it was below 50%. For the same compound, the IC50 in test [2] was 393 g/ha; in test [11], 18 g/ha.

With `C#CCN1C(=O)C(C)Oc2cc(F)c(N3C(=O)c4cccc(F)c4C3=O)cc21` (centres undefined), the inhibition of growth at 75 g/ha in test [1], in [3], in test [4], in test [5], in test [6] and in [7] was above 80% in each case. Moreover, the inhibition of growth at 75 g/ha in [8], in test [9], in [10], in test [12], in [13] and in test [14] was above 80% in each case. Also, the figures for the IC50 in test [2] and in test [11] were 42 g/ha and 7.7 g/ha, respectively.
